Reference: ChEMBL document CHEMBL1148008, “Antimicrobial and cytotoxic activity of agelasine and agelasimine analogs” (Bioorg Med Chem, 2007)
In brackets after ≈: the same amount, converted by molar mass.

Experiments:
U-937/GTB = assay: Cytotoxicity against U937 GTB cells; assay type: functional, cell-based; conditions: Homo sapiens
Procedure, shortened: (§1)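 Fluorometric microculture cytotoxicity assay (FMCA) read-out; IC50 values reported.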

Pichia kudriavzevii = assay: Antifungal activity against Candida krusei ATCC 6258; assay type: functional
[1] = system: Mycobacterium tuberculosis; assay: Antimicrobial activity against Mycobacterium tuberculosis after 20 hrs by broth microdilution method; assay type: functional
[2] = system: Mycobacterium tuberculosis; assay: Antimicrobial activity against Mycobacterium tuberculosis at 6.25 ug/mL after 20 hrs by broth microdilution method; assay type: functional
Escherichia coli = assay: Antibacterial activity against Escherichia coli ATCC 25922 after 20 hrs by broth microdilution method; assay type: functional; conditions: ATCC 25922, 20 h
Procedure, shortened: (§2)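 Strains grown 24 h at 35 °C on tryptone-soya agar. Colonies suspended in saline to 0.5 McFarland, then diluted 1:10 in Mueller-Hinton broth (~10⁷ CFU/mL). Inoculum added to twofold dilutions in broth (final 0.125–32 µg/mL) in triplicate. Incubated aerobically at 35 °C for 20 h. MIC is the lowest concentration giving complete growth inhibition. Repeated at least once; gentamycin/streptomycin served as QC.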

[3] = Cytotoxicity against CEM/s cells; assay type: functional, cell-based; conditions: Homo sapiens; procedure, shortened: as §1
Staphylococcus aureus = assay: Antibacterial activity against Staphylococcus aureus ATCC 25923 after 20 hrs by broth microdilution method; assay type: functional; conditions: ATCC 25923, 20 h; procedure, shortened: as §2
ACHN = assay: Cytotoxicity against ACHN cells; assay type: functional, cell-based; conditions: Homo sapiens; procedure, shortened: as §1
[4] = Cytotoxicity against RPMI 8226/s cells; assay type: functional, cell-based; conditions: Homo sapiens, RPMI8226/S; procedure, shortened: as §1
Bacteroides fragilis = assay: Antibacterial activity against Bacteroides fragilis after 20 hrs by broth microdilution method; assay type: functional
[5] = system: Bacteroides thetaiotaomicron; assay: Antibacterial activity against Bacteroides thetaiotaomicron after 20 hrs by broth microdilution method; assay type: functional
Streptococcus pyogenes = assay: Antibacterial activity against Streptococcus pyogenes after 20 hrs by broth microdilution method; assay type: functional
Enterococcus faecalis = assay: Antimicrobial activity against Enterococcus faecalis after 20 hrs by broth microdilution method; assay type: functional
Pseudomonas aeruginosa = assay: Antibacterial activity against Pseudomonas aeruginosa after 20 hrs by broth microdilution method; assay type: functional

| SMILES | IC50 (U-937/GTB) [µM] | MIC (Pichia kudriavzevii) [µg/mL] | MIC [1] [µg/mL] | inhibition at 6.25 µg/mL [2] [%] | MIC (Escherichia coli) [µg/mL] | IC50 [3] [µM] | MIC (Staphylococcus aureus) [µg/mL] | IC50 (ACHN) [µM] | IC50 [4] [nM] | MIC (Bacteroides fragilis) [µg/mL] | MIC [5] [µg/mL] | MIC (Streptococcus pyogenes) [µg/mL] | MIC (Enterococcus faecalis) [µg/mL] | MIC (Pseudomonas aeruginosa) [µg/mL] |
| --- | --- | --- | --- | --- | --- | --- | --- | --- | --- | --- | --- | --- | --- | --- |
| CC(C)=CCC/C(C)=C/CC/C(C)=C/CC/C(C)=C/Cn1cnc2ncnc(N)c21 | 3.6 | > 16 | 1.56 (≈ 3.83 µM) | 99 | > 32 | 2.88 | > 32 | 7.24 | 2780 |  |  |  |  |  |
| Cc1ncc([N+](=O)[O-])n1CCO [METRONIDAZOLE] |  |  |  |  |  |  |  |  |  | 0.5 (≈ 2.92 µM) | 1 (≈ 5.84 µM) |  |  |  |
| CO/N=c1\[nH]cnc2c1[n+](C/C=C(\C)CC/C=C(\C)CC/C=C(\C)CCC=C(C)C)cn2Cc1ccccc1 | 1.07 |  | 1.56 | 99 | > 32 | 2.24 | > 32 | 3.4 | 1040 |  |  |  |  |  |
| CC(C)=CCC/C(C)=C/CC/C(C)=C/CC/C(C)=C/Cn1cnc2c1c(=N)ncn2C | 6.4 | 2 (≈ 4.74 µM) |  | 84 | 8 (≈ 19 µM) | 7.77 | 4 (≈ 9.49 µM) | 12.3 | 6780 |  |  |  |  |  |
| CC(C)=CCC/C(C)=C/CC/C(C)=C/CC/C(C)=C/C[n+]1cn(C)c2ncnc(N)c21 | 3.17 | > 16 |  |  | > 32 | 3.06 | 32 | 20.3 | 2790 |  |  |  |  |  |
| CO/N=c1\[nH]cnc2c1[n+](C/C=C(\C)CC/C=C(\C)CCC=C(C)C)cn2C | 1.32 | 8 | 3.13 | 99 | 16 | 1.16 | 8 | 40.4 | 1240 | 16 | 16 |  |  |  |
| CO/N=c1\[nH]cnc2c1[n+](C/C=C(\C)CC/C=C(/C)CCC=C(C)C)cn2C | 1.4 |  | 3.13 | 98 | 16 | 1.23 | 6 | 28.7 | 736 | 32 | 16 |  |  |  |
| CO/N=c1\[nH]cnc2c1[n+](C/C=C(\C)CC/C=C(\C)CC/C=C(\C)CCC=C(C)C)cn2C(c1ccccc1)c1ccccc1 | 1.97 |  | 3.13 | 99 | > 32 | 3.54 | 8 | 4.75 | 2600 |  |  |  |  |  |
| CO/N=c1\[nH]cnc2c1[n+](C/C=C(\C)CC/C=C(\C)CC/C=C(\C)CCC=C(C)C)cn2CCC#N | 3.33 |  | > 6.25 | 100 | > 32 | 5.36 | 4 | 11.4 | 3960 |  |  |  |  |  |
| C/N=c1\ncn(C)c2ncn(C/C=C(\C)CC/C=C(\C)CC/C=C(\C)CCC=C(C)C)c12 | > 80 |  | 3.13 (≈ 7.18 µM) | 94 | 16 (≈ 36.7 µM) | > 80 | 3 (≈ 6.89 µM) | > 80 | > 80000 |  |  |  |  |  |
| CO/N=c1\[nH]cnc2c1[n+](C/C=C(\C)CC/C=C(\C)CC/C=C(\C)CCC=C(C)C)cn2C | 1.42 | 2 |  |  | 16 | 1.91 | 4 | 7.38 | 1110 | 8 | 8 | 4 | 8 | > 32 |
| CC(C)=CCC/C(C)=C/CC/C(C)=C/CC/C(C)=C/C[n+]1cn(C)c2nc[nH]/c(=N\OC(C)(C)C)c21 | 4.87 | 2 | 3.13 | 100 | > 32 | 3.86 | 24 | 8.4 | 2090 |  |  |  |  |  |
| C=CCn1c[n+](C/C=C(\C)CC/C=C(\C)CC/C=C(\C)CCC=C(C)C)c2/c(=N/OC)[nH]cnc21 | 1.39 |  | 3.13 | 100 | > 32 | 2.94 | > 32 | 4.61 | 1250 |  |  |  |  |  |
| CO/N=c1\[nH]cnc2c1[n+](C/C=C(\C)CC/C=C(\C)CC/C=C(\C)CCC=C(C)C)cn2C(C)C | 1.1 |  | 1.56 | 100 |  | 2.05 |  | 2.45 | 886 |  |  |  |  |  |
| CO[C@H]1/C=C/O[C@@]2(C)Oc3c(C)c(O)c4c(O)c(c(/C=N/N5CCN(C)CC5)c(O)c4c3C2=O)NC(=O)/C(C)=C\C=C\[C@H](C)[C@H](O)[C@@H](C)[C@@H](O)[C@@H](C)[C@H](OC(C)=O)[C@@H]1C [RIFAMPIN] |  |  | 0.25 (≈ 0.304 µM) |  |  |  |  |  |  |  |  |  |  |  |
| CC(C)=CCC/C(C)=C/CC/C(C)=C/CC/C(C)=C/C[n+]1cn(C)c2nc[nH]/c(=N\OCc3ccccc3)c21 | 6.79 | 1 | 3.13 | 99 | > 32 | 14 | 6 | 20.9 | 8240 | 8 | 16 |  |  |  |
| C/C(=C\C[n+]1cn(C)c2ncnc(N)c21)CCCC(C)CCCC(C)CCCC(C)C (stereo not given) | 3.18 |  | 6.25 | 99 | > 32 | 5.82 | 4 | 11.3 | 2410 |  |  |  |  |  |
| Cn1c[n+](Cc2ccccc2)c2c(N)ncnc21.[Cl-] | > 80 |  |  | 0 | > 32 | > 80 | > 32 | > 80 | > 80000 | > 32 | > 32 |  |  |  |
| CC(C)=CCC/C(C)=C/CC/C(C)=C/CC/C(C)=C/C[n+]1cnc2c(ncn2C)c1N.[Br-] | 39.4 |  |  | 72 | > 32 | 20.8 | 8 | > 80 | 18600 |  |  |  |  |  |
| CC(C)=CCC/C(C)=C/CC/C(C)=C/CC/C(C)=C/C[n+]1cn(C(c2ccccc2)c2ccccc2)c2nc[nH]/c(=N\OCc3ccccc3)c21 | 4.24 |  |  | 78 | > 32 | 9.11 | 8 | 17.2 | 59000 |  |  |  |  |  |
| CC(C)=CCC/C(C)=C/CC/C(C)=C/C[n+]1cn(C)c2ncnc(N)c21.[Cl-] | > 80 |  |  | 13 | > 32 | > 80 | > 32 | > 80 | > 80000 |  |  |  |  |  |
| CC(C)=CCC/C(C)=C/CC/C(C)=C/CC/C(C)=C/Cn1cnc2c1C(=N)N(C)CN2C | 3.36 | 16 (≈ 36.6 µM) | 3.13 (≈ 7.15 µM) | 99 | > 32 | 3.15 | 16 (≈ 36.6 µM) | 5.16 | 2510 |  |  |  |  |  |
| CC(C)=CCC/C(C)=C\CC/C(C)=C/C[n+]1cn(C)c2nc[nH]/c(=N\OCc3ccccc3)c21 | 7.55 |  | 3.13 | 99 | 12 | 10 | 8 | 25.2 | 6760 | 4 | 4 |  |  |  |
| CO/N=c1\[nH]cnc2ncn(C/C=C(\C)CC/C=C(\C)CC/C=C(\C)CCC=C(C)C)c12 | 3.31 |  |  | 74 | > 32 | 5.69 | > 32 | 18.1 | 3000 |  |  |  |  |  |
